{
  "source": "ChEMBL document CHEMBL1240327",
  "about": "“Small molecules enhance autophagy and reduce toxicity in Huntington's disease models” (Nat Chem Biol, 2007)",
  "key": {"[1]": {"test_system": "Saccharomyces cerevisiae", "test": "Enhancement of rapamycin-mediated cytostatic effect in yeast RM11-1a after 48 to 96 hrs", "format": "functional"}, "[2]": {"test_system": "Saccharomyces bayanus", "test": "Enhancement of rapamycin-mediated cytostatic effect in Saccharomyces bayanus after 48 to 96 hrs", "format": "functional"}, "[3]": {"test_system": "HeLa", "test": "Increase in MAP1LC3 level in bafilomycin A1-treated human HeLa cells at 47 uM treated fro 24 hrs before bafilomycin A1 challenge by immunoblotting analysis", "format": "functional, cell-based", "method_in_brief": "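HeLa cells stably expressing EGFP-LC3 were pretreated with compound for 24 h, then given 200 nM bafilomycin A1 for 4 h. EGFP-LC3-II was measured by anti-EGFP immunoblot with densitometry relative to actin, from three independent experiments.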"}, "[4]": {"test_system": "PC-12", "test": "Enhancement of autophagy in rat PC12 cells assessed as decrease in alpha-synuclein A53T mutant level at 5 mg/ml by densitometry", "format": "functional, cell-based", "method_in_brief": "(§1)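 Stable PC12 line with doxycycline-inducible HA-tagged A53T α-synuclein; induced with 1 μg/ml doxycycline for 48 h, then doxycycline removed. Compounds added during the 24 h switch-off period, from 5 mg ml⁻¹ DMSO stock diluted 1:20000, 1:4000 or 1:400. HA immunoblot, densitometry relative to actin; control set to 100 %; three independent experiments, factorial ANOVA.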"}, "[5]": {"target": "Huntingtin (Homo sapiens) (UniProt P42858)", "sequence (P42858 whole entry)": "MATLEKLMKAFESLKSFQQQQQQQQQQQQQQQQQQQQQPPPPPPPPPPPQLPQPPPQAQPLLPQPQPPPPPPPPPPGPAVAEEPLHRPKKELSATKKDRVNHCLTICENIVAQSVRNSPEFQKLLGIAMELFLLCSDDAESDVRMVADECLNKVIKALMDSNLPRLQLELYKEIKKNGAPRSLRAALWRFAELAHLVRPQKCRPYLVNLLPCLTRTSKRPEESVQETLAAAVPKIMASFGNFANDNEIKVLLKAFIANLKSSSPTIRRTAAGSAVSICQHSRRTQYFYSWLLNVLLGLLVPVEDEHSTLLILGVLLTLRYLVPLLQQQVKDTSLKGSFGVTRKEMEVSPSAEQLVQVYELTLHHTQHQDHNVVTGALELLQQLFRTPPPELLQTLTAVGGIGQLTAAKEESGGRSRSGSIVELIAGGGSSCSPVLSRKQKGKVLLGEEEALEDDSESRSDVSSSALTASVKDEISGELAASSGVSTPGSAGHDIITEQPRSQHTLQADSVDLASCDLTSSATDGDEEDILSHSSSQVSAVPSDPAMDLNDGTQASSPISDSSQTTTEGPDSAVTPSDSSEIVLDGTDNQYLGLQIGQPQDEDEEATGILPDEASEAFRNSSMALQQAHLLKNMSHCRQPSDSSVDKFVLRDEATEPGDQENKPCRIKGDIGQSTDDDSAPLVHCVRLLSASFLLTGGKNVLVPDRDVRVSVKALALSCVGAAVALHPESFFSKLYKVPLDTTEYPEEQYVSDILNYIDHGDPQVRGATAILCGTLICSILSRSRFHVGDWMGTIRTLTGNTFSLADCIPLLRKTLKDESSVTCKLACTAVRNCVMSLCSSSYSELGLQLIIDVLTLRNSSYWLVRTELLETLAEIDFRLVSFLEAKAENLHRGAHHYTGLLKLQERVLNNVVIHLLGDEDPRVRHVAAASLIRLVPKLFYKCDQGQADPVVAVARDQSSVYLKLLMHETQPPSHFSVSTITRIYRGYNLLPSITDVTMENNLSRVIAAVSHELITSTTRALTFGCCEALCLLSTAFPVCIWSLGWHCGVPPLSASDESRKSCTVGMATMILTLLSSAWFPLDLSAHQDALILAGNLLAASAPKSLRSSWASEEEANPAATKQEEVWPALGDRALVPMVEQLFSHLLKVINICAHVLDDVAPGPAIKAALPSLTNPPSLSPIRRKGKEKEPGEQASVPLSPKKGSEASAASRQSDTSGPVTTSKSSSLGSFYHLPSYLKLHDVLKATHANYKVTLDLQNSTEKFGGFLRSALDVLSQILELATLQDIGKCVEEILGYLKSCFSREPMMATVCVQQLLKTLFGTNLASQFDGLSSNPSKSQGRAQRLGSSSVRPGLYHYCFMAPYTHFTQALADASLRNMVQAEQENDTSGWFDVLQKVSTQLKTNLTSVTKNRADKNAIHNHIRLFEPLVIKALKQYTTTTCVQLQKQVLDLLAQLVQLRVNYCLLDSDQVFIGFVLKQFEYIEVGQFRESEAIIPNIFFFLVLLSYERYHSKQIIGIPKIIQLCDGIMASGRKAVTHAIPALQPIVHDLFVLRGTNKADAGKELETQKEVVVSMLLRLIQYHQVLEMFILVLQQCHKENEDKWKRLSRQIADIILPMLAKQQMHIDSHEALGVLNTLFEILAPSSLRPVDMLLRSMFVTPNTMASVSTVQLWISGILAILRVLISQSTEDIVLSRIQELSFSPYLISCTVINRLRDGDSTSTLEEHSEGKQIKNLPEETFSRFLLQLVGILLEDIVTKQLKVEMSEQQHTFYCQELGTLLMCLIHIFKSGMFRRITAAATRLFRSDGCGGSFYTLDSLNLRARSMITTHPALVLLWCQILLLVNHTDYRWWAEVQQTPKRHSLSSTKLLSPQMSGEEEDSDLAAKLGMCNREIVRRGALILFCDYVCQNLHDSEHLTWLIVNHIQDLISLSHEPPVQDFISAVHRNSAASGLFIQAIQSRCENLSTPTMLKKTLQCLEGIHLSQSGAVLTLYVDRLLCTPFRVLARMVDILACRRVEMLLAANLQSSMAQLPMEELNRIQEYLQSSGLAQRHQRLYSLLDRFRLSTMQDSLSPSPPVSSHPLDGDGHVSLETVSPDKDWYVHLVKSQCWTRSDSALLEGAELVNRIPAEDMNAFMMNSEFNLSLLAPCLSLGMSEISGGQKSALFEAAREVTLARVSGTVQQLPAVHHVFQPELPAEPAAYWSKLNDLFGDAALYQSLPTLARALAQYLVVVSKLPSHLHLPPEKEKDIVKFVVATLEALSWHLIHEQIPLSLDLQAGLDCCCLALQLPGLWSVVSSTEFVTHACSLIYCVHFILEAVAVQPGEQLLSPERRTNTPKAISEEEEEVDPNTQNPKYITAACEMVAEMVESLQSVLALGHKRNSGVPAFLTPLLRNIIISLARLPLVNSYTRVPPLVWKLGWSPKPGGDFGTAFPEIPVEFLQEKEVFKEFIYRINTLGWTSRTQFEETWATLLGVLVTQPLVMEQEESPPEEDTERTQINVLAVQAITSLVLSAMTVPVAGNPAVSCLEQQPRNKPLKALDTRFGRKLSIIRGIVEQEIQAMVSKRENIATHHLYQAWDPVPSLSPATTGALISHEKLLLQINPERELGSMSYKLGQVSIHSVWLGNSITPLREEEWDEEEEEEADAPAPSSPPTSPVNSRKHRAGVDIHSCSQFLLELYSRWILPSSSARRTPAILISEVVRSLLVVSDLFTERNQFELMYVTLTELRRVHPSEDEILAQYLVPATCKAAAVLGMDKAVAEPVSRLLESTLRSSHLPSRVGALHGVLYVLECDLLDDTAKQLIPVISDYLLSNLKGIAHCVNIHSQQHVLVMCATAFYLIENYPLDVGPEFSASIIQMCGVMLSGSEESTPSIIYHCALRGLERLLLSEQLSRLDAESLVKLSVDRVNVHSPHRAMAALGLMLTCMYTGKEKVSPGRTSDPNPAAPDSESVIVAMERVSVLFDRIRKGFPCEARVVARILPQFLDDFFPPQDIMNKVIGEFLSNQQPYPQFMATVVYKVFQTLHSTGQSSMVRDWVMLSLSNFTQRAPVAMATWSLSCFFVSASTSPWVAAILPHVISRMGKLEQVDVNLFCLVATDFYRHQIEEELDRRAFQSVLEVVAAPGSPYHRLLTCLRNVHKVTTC", "test": "Inhibition of EGFP-tagged huntingtin aggregation expressed in african green monkey COS7 cells at 47 uM after 48 hrs by […]", "format": "cell-based", "details": "COS-7"}, "[6]": {"test_system": "HeLa", "test": "Induction of autophagy in human HeLa cells harboring MAP1LC3 gene at 47 uM after 24 hrs by DAPI staining-based fluorescence microscopy", "format": "functional, cell-based", "method_in_brief": "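Stable EGFP-LC3 HeLa cells treated 24 h. EGFP-positive autophagic vesicles were imaged by confocal microscopy with DAPI nuclear counterstain.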"}, "[7]": {"test_system": "COS-7", "test": "Effect on ATg5 level in african green monkey COS7 cells at 47 uM after 24 hrs by immunoblotting", "format": "functional, cell-based", "details": "Chlorocebus aethiops"}, "[8]": {"test_system": "HeLa", "test": "Inhibition of proteasome activity in human HeLa cells assessed as induction of ubiquitinG76V-EGFP reporter level at 47 uM after 24 hrs by immunoblotting"}, "[9]": {"target": "Serine/threonine-protein kinase mTOR (Homo sapiens) (UniProt P42345)", "test": "Inhibition of mTOR phosphorylation expressed in african green monkey COS7 cells at 47 uM by Western blot analysis", "format": "cell-based", "details": "COS-7"}, "[10]": {"test_system": "Drosophila melanogaster", "test": "Neuroprotective activity in Drosophila melanogaster Huntington's disease model harboring huntington protein mutant assessed as protection against neurodegeneration at 100 uM", "format": "functional, organism-based"}, "[11]": {"target": "Huntingtin (Homo sapiens) (UniProt P42858)", "test": "Inhibition of EGFP-tagged huntingtin expressed in african green monkey COS7 cells assessed as protection against protein-induced cell death at 47 uM after 48 hrs by Western blot analysis", "format": "cell-based", "details": "COS-7"}, "[12]": {"target": "Huntingtin (Mus musculus) (UniProt P42859)", "test": "Inhibition of EGFP-tagged huntingtin aggregation in MEF harboring Atg5 gene at 47 uM after 48 hrs by Western blot analysis"}, "[13]": {"test_system": "Drosophila melanogaster", "test": "Toxicity against Drosophila melanogaster Huntington's disease model at 100 uM", "format": "organism-based", "details": "in vivo"}, "[14]": {"test_system": "PC-12", "test": "Enhancement of autophagy in rat PC12 cells assessed as decrease in alpha-synuclein A53T mutant level at 47 uM by immunoblotting", "format": "functional, cell-based", "method_in_brief": "as §1"}, "[15]": {"test_system": "COS-7", "test": "Effect on ATg12 level in african green monkey COS7 cells at 47 uM after 24 hrs by immunoblotting", "format": "functional, cell-based", "details": "Chlorocebus aethiops"}, "[16]": {"test_system": "COS-7", "test": "Increase in conjugated Atg12-Atg5 level in african green monkey COS7 cells at 47 uM after 24 hrs by immunoblotting", "format": "functional, cell-based", "details": "Chlorocebus aethiops"}, "[17]": {"test_system": "COS-7", "test": "Effect on ATg7 level in african green monkey COS7 cells at 47 uM after 24 hrs by immunoblotting", "format": "functional, cell-based", "details": "Chlorocebus aethiops"}, "[18]": {"test_system": "COS-7", "test": "Effect on ATg6 level in african green monkey COS7 cells at 47 uM after 24 hrs by immunoblotting", "format": "functional, cell-based", "details": "Chlorocebus aethiops"}, "[19]": {"test_system": "PC-12", "test": "Enhancement of rapamycin-induced clearance of alpha-synuclein A53T mutant protein in rat PC12 cells at 47 uM after 8 hrs by immunoblotting", "format": "functional, cell-based", "method_in_brief": "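Inducible PC12 A53T α-synuclein line (1 μg/ml doxycycline, 48 h, then switched off). Compound given alone or with 0.2 μM rapamycin over an 8 h switch-off period. Read-out is anti-HA immunoblot with densitometry relative to actin, n=3, control as 100 %.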"}, "[20]": {"test_system": "Saccharomyces mikatae", "test": "Enhancement of rapamycin-mediated cytostatic effect in Saccharomyces mikatae after 48 to 96 hrs", "format": "functional"}, "[21]": {"test_system": "PC-12", "test": "Enhancement of autophagy in rat PC12 cells assessed as decrease in alpha-synuclein A53T mutant level at 43 uM by immunoblotting", "format": "functional, cell-based", "method_in_brief": "as §1"}, "[22]": {"test_system": "Saccharomyces cerevisiae", "test": "Enhancement of 20 nM rapamycin-mediated cytostatic effect in yeast BY4742 after 48 to 96 hrs", "format": "functional, organism-based"}, "[23]": {"target": "Huntingtin (Mus musculus) (UniProt P42859)", "test": "Inhibition of EGFP-tagged huntingtin aggregation in Atg5-deficient MEF at 47 uM after 48 hrs by Western blot analysis"}, "[24]": {"test_system": "Saccharomyces paradoxus", "test": "Enhancement of rapamycin-mediated cytostatic effect in Saccharomyces paradoxus after 48 to 96 hrs", "format": "functional"}, "[25]": {"test": "Cytotoxicity against african green monkey COS7 cells at 47 uM after 24 hrs by FACS analysis", "format": "cell-based", "details": "chlorocebus aethiops, cos-7, 24 h"}, "[26]": {"target": "Huntingtin (Homo sapiens) (UniProt P42858)", "test": "Inhibition of EGFP-tagged huntingtin aggregation expressed in african green monkey COS7 cells at 47 uM after 24 hrs by […] in presence of 0.2 uM rapamycin", "format": "cell-based", "details": "COS-7"}, "[27]": {"test_system": "Saccharomyces mikatae", "test": "Inhibition of rapamycin-mediated cytostatic effect in Saccharomyces mikatae after 48 to 96 hrs", "format": "functional"}, "[28]": {"test_system": "Saccharomyces cerevisiae", "test": "Inhibition of 50 nM rapamycin-mediated cytostatic effect in yeast BY4742 after 48 to 96 hrs", "format": "functional, organism-based"}, "[29]": {"test_system": "Saccharomyces cerevisiae", "test": "Inhibition of rapamycin-mediated cytostatic effect in yeast RM11-1a after 48 to 96 hrs", "format": "functional"}, "[30]": {"test_system": "Saccharomyces bayanus", "test": "Inhibition of rapamycin-mediated cytostatic effect in Saccharomyces bayanus after 48 to 96 hrs", "format": "functional"}, "[31]": {"test_system": "Saccharomyces paradoxus", "test": "Inhibition of rapamycin-mediated cytostatic effect in Saccharomyces paradoxus after 48 to 96 hrs", "format": "functional"}, "[32]": {"test_system": "Saccharomyces cerevisiae", "test": "Inhibition of 25 nM rapamycin-mediated cytostatic effect in yeast BY4742 at sub-lethal concentration after 48 to 96 hrs", "format": "functional, organism-based"}},
  "note": "Activity calls are given as the source filed them. The rule behind the calls is not given here.",
  "data": [
    {"smiles": "C=CCNc1ncnc2ccc(Br)cc12", "values": [
      {"measurement": "Activity", "setting": "[1]", "result": "Active"},
      {"measurement": "Activity", "setting": "[2]", "result": "Active"},
      {"measurement": "Activity", "setting": "[3]", "result": "Active"},
      {"measurement": "Activity", "setting": "[4]", "result": "Active"},
      {"measurement": "inhibition", "setting": "[5]", "result": "Active"},
      {"measurement": "Activity", "setting": "[6]", "result": "Active"},
      {"measurement": "Activity", "setting": "[7]", "result": "inactive"},
      {"measurement": "inhibition", "setting": "[8]", "result": "inactive"},
      {"measurement": "inhibition", "setting": "[9]", "result": "inactive"},
      {"measurement": "Activity", "setting": "[10]", "result": "Active"},
      {"measurement": "inhibition", "setting": "[11]", "result": "Active"},
      {"measurement": "inhibition", "setting": "[12]", "result": "inactive"},
      {"measurement": "Activity", "setting": "[13]", "result": "Non-toxic"},
      {"measurement": "Activity", "setting": "[14]", "result": "Active"},
      {"measurement": "Activity", "setting": "[15]", "result": "inactive"},
      {"measurement": "Activity", "setting": "[16]", "result": "inactive"},
      {"measurement": "Activity", "setting": "[17]", "result": "inactive"},
      {"measurement": "Activity", "setting": "[18]", "result": "inactive"},
      {"measurement": "Activity", "setting": "[19]", "result": "Active"},
      {"measurement": "Activity", "setting": "[20]", "result": "Active"},
      {"measurement": "Activity", "setting": "[21]", "result": "Active"},
      {"measurement": "EC50", "setting": "[22]", "result": "> 50", "unit": "µM"},
      {"measurement": "inhibition", "setting": "[23]", "result": "inactive"},
      {"measurement": "Activity", "setting": "[24]", "result": "Active"},
      {"measurement": "Activity", "setting": "[25]", "result": "Non-toxic"},
      {"measurement": "inhibition", "setting": "[26]", "result": "Active"}
    ]},
    {"smiles": "S=C(S)OC1CC2CC1C1CCCC21", "note": "(configuration not stated)", "values": [
      {"measurement": "inhibition", "setting": "[27]", "result": "Active"},
      {"measurement": "EC50", "setting": "[28]", "result": 412, "unit": "nM"},
      {"measurement": "inhibition", "setting": "[29]", "result": "Active"},
      {"measurement": "inhibition", "setting": "[30]", "result": "Active"},
      {"measurement": "inhibition", "setting": "[31]", "result": "Active"}
    ]},
    {"smiles": "COc1ccc(C[C@H]2NC[C@H](O)[C@H]2OC(C)=O)cc1", "values": [
      {"measurement": "inhibition", "setting": "[32]", "result": "inactive"}
    ]}
  ]
}
